Assay outcomes from PubChem.
The list is not random: actives were taken first. Their share in the collection is about 2.5%.
MBD2 DNA inh – MBD2-methylated oligo binding inhibition | TR-FRET, MBD2 binding to methylated oligonucleotide | inhibition, % at 4.4 µM | actives 0.31% (n = 370,000) | AID 686964; in the data active means inhibition above about 13%
DSG3 Ab inh – human desmoglein-3 autoantibody binding inhibition. DSG3-coupled beads, scFv-anti-DSG3-GFP binding, flow cytometry; stronger effect = lower value. binding (percent of control), % at 10 µM. actives 0.48% (n = 310,000);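 active means binding more than 3 SD below its plate's average and above zero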;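 further: hits lower antibody fragment binding to DSG3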
DNMT1 inh – inhibitors of human DNMT1. P26358. DNMT1 molecular beacon, Hinp1I cleavage, fluorescence. inhibition (reported as % activation of signal), % at 10 µM. actives 0.83% (n = 360,000). AID 588458; in the data active means inhibition above about 50%
Target sequence (P26358 504-1616 limits assumed): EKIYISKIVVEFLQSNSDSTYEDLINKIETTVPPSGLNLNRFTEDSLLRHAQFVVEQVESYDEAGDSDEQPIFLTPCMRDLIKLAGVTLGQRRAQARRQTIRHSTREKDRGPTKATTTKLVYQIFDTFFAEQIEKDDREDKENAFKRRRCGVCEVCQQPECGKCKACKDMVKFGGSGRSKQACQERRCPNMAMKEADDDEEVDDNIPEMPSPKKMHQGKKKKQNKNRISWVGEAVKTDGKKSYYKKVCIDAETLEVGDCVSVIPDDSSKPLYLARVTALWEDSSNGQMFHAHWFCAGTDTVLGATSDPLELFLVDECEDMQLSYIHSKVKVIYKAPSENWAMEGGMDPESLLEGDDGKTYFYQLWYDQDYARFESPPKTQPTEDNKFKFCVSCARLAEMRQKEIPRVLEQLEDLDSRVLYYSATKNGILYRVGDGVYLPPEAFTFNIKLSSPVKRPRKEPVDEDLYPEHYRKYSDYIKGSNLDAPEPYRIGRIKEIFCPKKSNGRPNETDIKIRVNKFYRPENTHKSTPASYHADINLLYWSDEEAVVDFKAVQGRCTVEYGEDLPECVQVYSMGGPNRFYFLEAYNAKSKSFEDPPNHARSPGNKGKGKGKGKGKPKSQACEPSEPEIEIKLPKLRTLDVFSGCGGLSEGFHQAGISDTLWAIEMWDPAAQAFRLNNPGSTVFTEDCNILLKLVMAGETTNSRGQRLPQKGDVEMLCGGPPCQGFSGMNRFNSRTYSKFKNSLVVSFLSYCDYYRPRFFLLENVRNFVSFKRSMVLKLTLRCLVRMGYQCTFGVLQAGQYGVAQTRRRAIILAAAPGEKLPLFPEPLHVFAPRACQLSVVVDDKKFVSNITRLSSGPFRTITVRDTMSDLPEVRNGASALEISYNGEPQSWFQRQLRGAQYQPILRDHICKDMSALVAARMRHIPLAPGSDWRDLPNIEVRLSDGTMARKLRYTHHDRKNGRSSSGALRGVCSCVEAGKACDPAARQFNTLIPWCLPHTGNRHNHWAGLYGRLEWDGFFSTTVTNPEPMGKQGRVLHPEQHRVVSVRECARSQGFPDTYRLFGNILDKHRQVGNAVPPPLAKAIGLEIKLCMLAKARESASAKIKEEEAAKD
NS3 helicase inh – inhibitors of Hepatitis C virus NS3 helicase; NS3 helicase DNA unwinding, Cy5 molecular beacon fluorescence; inhibition, % at 10.9 µM; actives 0.56% (n = 290,000); AID 1800;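 active means inhibition above the mean of all tested compounds plus 3 SD, set per campaign, cut at about 35% in these data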;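 further: 0% = DMSO wells and 100% = thioflavine S control wells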
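System: HCV NS3 helicase fragment; control set: DMSO and thioflavine S; technique: Cy5 fluorescence at 0 and 60 min, beacon hairpin quenching; reagent: beacon DNA duplex substrate plus ATP; replicates: singlicate; schedule: 1 h reaction at 25 °C, ATP-initiated; medium: MOPS buffer pH 6.5 with MgCl2, DTT, Tween20, BSA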
SUMO1-SIM PPI – alters human SUMO1 binding to SIM partners; SUMO1 binding to a labelled peptide, TR-FRET, 1 h; inhibition, % at 20 µM; actives 0.33% (n = 360,000); AID 602429
UHRF1 MBD2 ctr – human UHRF1 methylated DNA binding inhibitors; AID 687016; actives 0.75% (n = 370,000); inhibition, % at 4.4 µM; UHRF1 binding to methylated oligo, TR-FRET; in the data active means inhibition above about 21%;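 further: UHRF1 SRA domain binding a hemimethylated CpG hairpin DNA probe; 0% = median of test compound wells and 100% = reference inhibitor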
NS3 helicase cf – HCV NS3 helicase inhibition, confirmation assay; inhibition, % at 10.9 µM; actives 31% (n = 1,600); NS3 helicase DNA unwinding, Cy5 molecular beacon fluorescence; shares compounds with NS3 helicase inh;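 active means inhibition above the mean of all tested compounds plus 3 SD, cutoff set per campaign, cut at about 36% in these data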
FID counter trip – displaces DNA intercalator in HCV helicase counter-screen | DNA fluorescent intercalator displacement, fluorescence | actives 4% (n = 1,600) | shares compounds with NS3 helicase inh | inhibition, % at 7.9 µM;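 further: 0% = vehicle and 100% = reference compound; higher means more displacement of ethidium bromide from the DNA hairpin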
DNA FID DR – displaces fluorescent intercalator from DNA, HCV helicase counter-screen; 120 tested, under 10 active; fluorescent intercalator displacement from DNA, fluorescence; shares compounds with NS3 helicase inh; IC50, µM; call rule not given here
* hit, by the source's call; · = no result given; ! = a repeat was not active. Unless noted, no stated cut-off is given here; in the data, active means inhibition above about 37%; inactive means the rest.

SMILES | MBD2 DNA inh | DSG3 Ab inh | DNMT1 inh | NS3 helicase inh | SUMO1-SIM PPI | UHRF1 MBD2 ctr | NS3 helicase cf | FID counter trip | others
CN(C(=O)COC(=O)c1cc([N+](=O)[O-])ccc1N1CCOCC1)C1CCCCC1 | -7.9 | 100.8 | -0.9 | · | -34.3 | -1.6 | · | ·
Nc1c(S(=O)(=O)O)cc(NC(=O)c2ccccc2)c2c1C(=O)c1ccccc1C2=O | · | 94.2 | 39.1 | 80.8* | 69.4* | · | 65.7* | 60.6*
COc1ccccc1N1CCN(/N=C/c2ccc(O)c(O)c2)CC1 | -2.5 | · | · | 37.1* | · | -4.4 | -1.4 | -7.4
O=C(O)Cn1c2ccccc2c2ccccc21 | 1.4 | 87.4 | 3.2 | -0.3 | -0.5 | 2.6 | · | ·
Cc1ccc(C=Nc2ccc(N(C)C)cc2)o1 | -11.4 | 100.8 | -23.5 | 39.2* | -8.5 | 1.5 | -12.1 | 19.1
CCn1c(=O)c(C(=O)NNS(=O)(=O)c2ccc(C)cc2)c(O)c2ccccc21 | -6.7 | 104.3 | 1.0 | 2.2 | 17.8 | -5.2 | · | ·
Cc1cc(-c2csc(NC(=O)c3ccccc3C(F)(F)F)n2)c(C)n1Cc1ccccc1 | 3.7 | 100.1 | 1.1 | 49.8* | -4.0 | 0.6 | 6.4 | -0.3
Cc1ccc(OCc2n[nH]c(=S)n2-c2ccc(Br)cc2)cc1 | -3.4 | 116.8 | 2.9 | 37.4* | 6.6 | -0.4 | -0.2 | -22.1
Cc1cc(N2C(=O)C(=O)/C(=C(/O)c3ccc(F)cc3)C2c2cccc(Br)c2)no1 (stereo not drawn) | -2.5 | 104.3 | 1.7 | 37.6* | 3.7 | 4.3 | 64.2* | -20.3
N=C1CCC(=N)c2c1c(O)c1ccccc1c2O | · | 94.9 | 75.6* | 43.2* | 44.4* | · | 49.7* | 0.7
Cn1nnc(NC(=S)NC(=O)c2cc(Cl)ccc2Cl)n1 | 2.5 | 96.6 | 0.6 | 16.1 | 7.8 | 0.8 | · | ·
O=C(O)c1cc(NC(=S)NC(=O)C(c2ccccc2)c2ccccc2)ccc1Cl | 3.2 | 101.2 | 0.7 | 41.0* | 2.9 | 2.1 | 76.5* | -4.5
Cc1cc(/C=N/NC(=O)C(O)(c2ccccc2)c2ccccc2)c(C)n1-c1cccc(C(=O)O)c1 | 3.5 | 86.4 | 53.9* | 51.3* | 26.6 | 8.0 | 72.1* | -37.0
COc1cccc2cc(C(=O)CS(=O)(=O)c3ccc(C)cc3)c(=O)oc12 | · | 93.1 | 5.6 | 14.0 | -18.7 | · | · | ·
Cc1cc(C)c(OCC(=O)Nc2ccccn2)c([N+](=O)[O-])c1 | 1.0 | 101.1 | 4.2 | -6.6 | -7.3 | 1.4 | · | ·
CN1C(=O)[C@H]2[C@@H](/C=C/c3ccccc3)N3C(=O)CN(CCO)C(=O)[C@@]3(Cc3ccccc3)[C@H]2C1=O | -7.2 | 99.7 | 14.0 | 44.4* | -1.8 | -0.3 | -13.7 | -7.5
Cc1ccc(-c2nc(C#N)c(NCC3CCCO3)o2)cc1 (stereo not drawn) | -6.7 | 105.8 | 2.4 | -6.8 | 5.0 | -3.8 | · | ·
Cc1ccc(/C(O)=C2\C(=O)C(=O)N(c3cc(C)on3)C2c2cccc(Br)c2)cc1 (stereo not drawn) | -4.6 | 98.0 | 3.8 | 23.1 | -5.0 | -3.3 | · | ·
Cc1onc(-c2ccccc2)c1C(=O)N/N=C/c1ccco1 | -1.1 | · | 4.5 | 40.0* | -1.5 | -1.3 | -11.9 | -7.5
COc1ccc(/C=C2\SC(=O)N(CC(=O)Nc3cccnc3)C2=O)cc1OC | -6.0 | 100.0 | -5.1 | -10.1 | -26.1 | -4.3 | · | ·
C(=C\c1ccccc1)/C=N/Nc1ccc2nncn2n1 | · | · | · | 44.2* | · | · | -13.6 | -19.5
Cc1cccc(C(=O)NC2CCN(S(=O)(=O)c3ccc(F)cc3)CC2)c1 | 0.8 | 115.8 | 0.0 | 4.9 | 3.9 | 4.1 | · | ·
COc1ccc(S(=O)(=O)N2CCN(Cc3ccccc3)CC2)cc1OC | -0.7 | 111.3 | -1.9 | 97.1* | -1.0 | -1.6 | -12.5 | -8.3
O=[N+]([O-])c1ccccc1N/N=C/c1ccc2c(c1)OCO2 | -1.8 | 92.5 | 5.5 | -3.7 | -2.6 | 0.5 | · | ·
CCOc1ccc(N2CC(C(=O)N3CCCCC3)CC2=O)cc1 (stereo not drawn) | -6.8 | 95.4 | 0.0 | -0.8 | 2.1 | -0.2 | · | ·
SMILES | MBD2 DNA inh | DSG3 Ab inh | DNMT1 inh | NS3 helicase inh | SUMO1-SIM PPI | UHRF1 MBD2 ctr | NS3 helicase cf | FID counter trip | others
C(=C\c1ccco1)/C1=NN(c2ccccc2)C(c2ccco2)C1 (stereo not drawn) | · | 109.6 | 24.9 | 46.4* | -4.6 | · | 58.1* | 8.1
O=C(COc1ccccc1)Nc1nnc(-c2ccc3c(c2)CCCC3)o1 | 2.5 | 99.6 | 0.9 | 2.5 | 8.7 | -0.6 | · | ·
COc1ccc(N(CC(=O)NCCC2=CCCCC2)S(=O)(=O)c2c(C)[nH]c(=O)[nH]c2=O)cc1 | -4.9 | 92.0 | 1.8 | 36.7* | -2.0 | 0.7 | -20.2 | -32.4
Cc1ccc(Oc2ccc(OCC(=O)NC(CC(C)C)C(=O)O)cc2)cc1 (stereo not drawn) | -3.6 | 98.9 | 0.7 | 44.9* | 4.1 | -2.7 | 39.0* | -24.8
Oc1c(Cl)cc(Cl)cc1/C=N/NC(=S)NC1CC2C=CC1C2 (stereo not drawn) | 1.7 | 91.5 | -11.9 | 47.9* | 5.0 | -16.8 | 52.1* | 8.5 | DNA FID DR=>79.4
CCOC(=O)CNC(=O)CSc1nc(N(C)C)nc(N2CCOCC2)n1 | 3.9 | · | -1.5 | 7.2 | 0.9 | 0.5 | · | ·
C=CCN1C(=O)/C(=C/c2ccsc2)SC1=S | -1.3 | 77.5 | 2.1 | 24.4 | -1.1 | -0.7 | · | ·
CCN(C[C@H]1N[C@@](C)(C(=O)OC)[C@H]2C(=O)N(C)C(=O)[C@@H]12)S(=O)(=O)c1ccc(C)cc1 | -7.3 | 87.9 | 3.0 | · | 2.6 | -1.2 | · | ·
CCOc1ccc(/C=N/NC(=O)CN2CCCCCCC2)cc1 | 1.1 | 81.4 | -4.0 | -0.6 | -5.6 | -0.2 | · | ·
CC(=O)N(C)c1ccc(N=Cc2c(O)ccc3ccccc23)cc1 | -3.7 | 101.6 | -3.3 | 36.3* | -15.4 | -2.2 | 2.3 | 7.0
C=CCN1C(=O)/C(=C/c2ccc(-c3ccc(F)cc3)o2)SC1=S | -2.6 | 106.4 | -5.7 | 78.3* | -13.0 | -3.0 | -9.8 | 21.1
CCOC(=O)c1cc(-c2cc3ccccc3o2)nc2c1c(=O)[nH]c(=O)n2CCOC | 0.2 | 104.4 | 8.3 | 5.1 | -3.6 | -2.7 | · | ·
Cc1cc2c(n1-c1ccc(C(=O)O)cc1)CCCCC2 | · | · | · | 54.0* | · | · | 71.4* | -7.5
CC1CCCC(NC(=O)CCS(=O)(=O)c2ccc3c(c2)NC(=O)CS3)C1C (stereo not drawn) | -6.2 | 104.6 | -1.6 | -2.6 | -2.5 | 3.2 | · | ·
C/C(CC(=O)Nc1ccc(Cl)c(C(F)(F)F)c1)=N\NC(=O)c1ccccc1O | 0.8 | 99.1 | -5.1 | 40.6* | 9.1 | -1.3 | 3.9 | 13.5
